# Experimental data taken from ChEMBL document CHEMBL1155251, “Efficient synthesis of the first betulonic acid-acetylene hybrids and their hepatoprotective and anti-inflammatory activity” (2009).
# The source made the active and inactive calls. The rule behind the calls is not given here.
# Legend:
# [1] = tested on: Mus musculus; assay: Antiinflammatory activity against carrageenan-induced paw edema in mouse assessed as decrease in index of hind paw edema at 20 mg/kg, po administered 1 hr prior to carrageenan challenge; format: functional, organism-based; design: dose 20 mg/kg
# Procedure, shortened: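 Outbred male mice (22–25 g), ad libitum food/water. Dosed orally at 20 mg/kg as aqueous-Tween suspension 1 h before carrageenan; controls got water–Tween. Killed by cervical dislocation 5 h after phlogogen; hind paws cut at ankle and weighed. Edema index = (treated − untreated paw weight)/untreated paw weight.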
# [2] = tested on: Mus musculus; assay: Hepatoprotective activity against CCL4-induced hepatitis in mouse assessed as thiobarbiturate relative substance level at 50 mg/kg, po administered 1 hr prior to CCL4 challenge (reference value: 1.63+/- 0.24 ucat/L); format: functional
# Procedure, shortened: (§1)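 Outbred male mice (22–25 g). Acute hepatitis induced by single oral 25% CCl4 in sunflower oil. Compounds given orally as water–Tween-80 suspension 1 h before induction; controls got vehicle. At least ten animals per group. Next day, serum ALP, ALT and AST measured with standard kits; TBARS measured by an established procedure.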
# [3] = tested on: Mus musculus; assay: Hepatoprotective activity against CCL4-induced hepatitis in mouse assessed as aspartate amino transferase level at 50 mg/kg, po administered 1 hr prior to CCL4 challenge (reference value: 5.23+/- 0.76 ucat/L); format: functional; procedure, shortened: as §1
# [4] = tested on: Mus musculus; assay: Hepatoprotective activity against CCL4-induced hepatitis in mouse assessed as […] level at 50 mg/kg, po administered 1 hr prior to CCL4 challenge (reference value: 5.04+/- 0.72 ucat/L); format: functional; procedure, shortened: as §1
# [5] = tested on: Mus musculus; assay: Hepatoprotective activity against CCL4-induced hepatitis in mouse assessed as alkaline phosphatase level at 50 mg/kg, po administered 1 hr prior to CCL4 challenge (reference value: 18.27+/- 1.42 ucat/L); format: functional; procedure, shortened: as §1
# [6] = tested on: Mus musculus; assay: Hepatoprotective activity against CCL4-induced hepatitis in mouse assessed as thiobarbiturate relative substance level at 100 mg/kg, po administered 1 hr prior to CCL4 challenge (reference value: 1.63+/- 0.24 ucat/L); format: functional; procedure, shortened: as §1
# [7] = tested on: Mus musculus; assay: Hepatoprotective activity against CCL4-induced hepatitis in mouse assessed as […] level at 100 mg/kg, po administered 1 hr prior to CCL4 challenge (reference value: 5.04+/- 0.72 ucat/L); format: functional; procedure, shortened: as §1
# [8] = tested on: Mus musculus; assay: Hepatoprotective activity against CCL4-induced hepatitis in mouse assessed as alkaline phosphatase level at 100 mg/kg, po administered 1 hr prior to CCL4 challenge (reference value: 18.27+/- 1.42 ucat/L); format: functional; procedure, shortened: as §1
# [9] = tested on: Mus musculus; assay: Hepatoprotective activity against CCL4-induced hepatitis in mouse assessed as aspartate amino transferase level at 100 mg/kg, po administered 1 hr prior to CCL4 challenge (reference value: 5.23+/- 0.76 ucat/L); format: functional; procedure, shortened: as §1
# [10] = tested on: Mus musculus; assay: Hepatoprotective activity against CCL4-induced hepatitis in mouse assessed as thiobarbiturate relative substance level at 20 mg/kg, po administered 1 hr prior to CCL4 challenge (reference value: 1.63+/- 0.24 ucat/L); format: functional; procedure, shortened: as §1
# [11] = tested on: Mus musculus; assay: Hepatoprotective activity against CCL4-induced hepatitis in mouse assessed as alkaline phosphatase level at 20 mg/kg, po administered 1 hr prior to CCL4 challenge (reference value: 18.27+/- 1.42 ucat/L); format: functional; procedure, shortened: as §1
# [12] = tested on: Mus musculus; assay: Hepatoprotective activity against CCL4-induced hepatitis in mouse assessed as aspartate amino transferase level at 20 mg/kg, po administered 1 hr prior to CCL4 challenge (reference value: 5.23+/- 0.76 ucat/L); format: functional; procedure, shortened: as §1
# [13] = tested on: Mus musculus; assay: Hepatoprotective activity against CCL4-induced hepatitis in mouse assessed as […] level at 20 mg/kg, po administered 1 hr prior to CCL4 challenge (reference value: 5.04+/- 0.72 ucat/L); format: functional; procedure, shortened: as §1
SMILES,Activity [1],Activity [2] [µmol/L],Activity [3] [ucat/L],Activity [4] [ucat/L],Activity [5] [ucat/L],also measured
COc1ccc2c(c1)c(CC(=O)O)c(C)n2C(=O)c1ccc(Cl)cc1,Active,–,–,–,–,–
C=C(C)[C@@H]1CC[C@]2(C(=O)Nc3ccc(C#CCN4CCOCC4)cc3)CC[C@]3(C)[C@H](CC[C@@H]4[C@@]5(C)CCC(=O)C(C)(C)[C@@H]5CC[C@]43C)[C@@H]12,Active,3.21,5.25,3.48,14.28,–
C=C(C)[C@@H]1CC[C@]2(C(=O)Nc3ccc(C#CCN4CCCCC4)cc3)CC[C@]3(C)[C@H](CC[C@@H]4[C@@]5(C)CCC(=O)C(C)(C)[C@@H]5CC[C@]43C)[C@@H]12,Active,1.06,3.25,3.08,12.8,–
O=C1c2c(O)cc(O)cc2O[C@H](c2ccc(O)c(O)c2)[C@H]1O [(+)-TAXIFOLIN],–,–,–,–,–,Activity [6]: 1.42 µmol/L; Activity [7]: 3.63 ucat/L; Activity [8]: 11.31 ucat/L; Activity [9]: 3.88 ucat/L
C=C(C)[C@@H]1CC[C@]2(C(=O)Nc3ccc(I)cc3)CC[C@]3(C)[C@H](CC[C@@H]4[C@@]5(C)CCC(=O)C(C)(C)[C@@H]5CC[C@]43C)[C@@H]12,inactive,–,–,–,–,Activity [10]: 2.03 µmol/L; Activity [11]: 10.27 ucat/L; Activity [12]: 3.09 ucat/L; Activity [13]: 2.75 ucat/L
